# Experimental data published in ChEMBL document CHEMBL4622832, “Synthesis, biological evaluation and molecular modeling study of 2-amino-3,5-disubstituted-pyrazines as Aurora kinases inhibitors” (Bioorg Med Chem, 2020).
# The source made the active and inactive calls. The rule behind the calls is not given here.
# Assays:
# Aurora kinase B [1] = molecular target: T1, Aurora kinase B (Homo sapiens, UniProt Q96GD4); test: Inhibition of Aurora kinase B (unknown origin) incubated for 30 mins by Kinase Glo luminescent assay
# HeLa [2] = test: Antiproliferative activity against human HeLa cells assessed as cell growth inhibition after 72 hrs by MTT assay; format: functional, cell-based
# Summary of the method: (§1)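 Cells seeded at 5 × 10^3 cells/well in medium with 10% FBS for 24 h at 37 °C, 5% CO2. Compounds diluted in culture medium to various concentrations, 72 h exposure. MTT (5 mg/mL stock in serum-free medium) for 4 h, formazan dissolved in DMSO, absorbance at 490 nm. IC50 from log plot of percent of control versus concentration; triplicate.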
# LoVo = test: Antiproliferative activity against human LoVo cells assessed as cell growth inhibition after 72 hrs by MTT assay; format: functional, cell-based; summary of the method: as §1
# HepG2 = test: Antiproliferative activity against human HepG2 cells assessed as cell growth inhibition after 72 hrs by MTT assay; format: functional, cell-based; details: HepG2, 72 h; summary of the method: as §1
# U-87 MG = test: Antiproliferative activity against human U87 cells assessed as cell growth inhibition after 72 hrs by MTT assay; format: functional, cell-based, U-87MG ATCC; summary of the method: as §1
# Aurora kinase A = molecular target: T2, Aurora kinase A (Homo sapiens, UniProt O14965); test: Inhibition of Aurora kinase A (unknown origin) incubated for 30 mins by Kinase Glo luminescent assay
# T2 sequence (O14965 whole entry): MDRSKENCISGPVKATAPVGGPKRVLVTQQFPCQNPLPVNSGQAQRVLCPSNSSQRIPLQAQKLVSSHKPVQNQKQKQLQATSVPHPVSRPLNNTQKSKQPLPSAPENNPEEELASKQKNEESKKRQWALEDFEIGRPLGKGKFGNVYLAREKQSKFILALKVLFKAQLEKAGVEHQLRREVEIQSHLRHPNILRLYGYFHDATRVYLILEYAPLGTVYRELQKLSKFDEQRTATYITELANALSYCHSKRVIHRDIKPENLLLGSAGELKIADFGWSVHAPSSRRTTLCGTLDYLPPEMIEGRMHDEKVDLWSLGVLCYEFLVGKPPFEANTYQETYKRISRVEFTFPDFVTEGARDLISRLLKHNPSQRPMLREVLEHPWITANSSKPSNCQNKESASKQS
# HeLa [3] = test: Induction of cell cycle arrest in human HeLa cells assessed as accumulation in G2/M phase at 10 uM after 24 hrs by propidium iodide staining-based flow cytometric analysis (reference value: 10.5%); format: functional
# Aurora kinase B [4] = molecular target: T1, Aurora kinase B; test: Inhibition of Aurora B in human B-NHL cells assessed as inhibition of histone H3 phosphorylation on Ser10 by immunoblotting analysis; format: cell-based
# HeLa [5] = test: Induction of cell cycle arrest in human HeLa cells assessed as decrease in cyclin B1 expression level at 1 to 10 uM incubated for 24 hrs by Western blot analysis; format: functional, cell-based
# Summary of the method: (§2)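 HeLa cells treated 24 h at 0, 1, 5 or 10 µM. Lysates quantified by BCA; 20–30 µg protein run on 12% SDS-PAGE, transferred to PVDF. Blocked 2 h in 5% milk/TBST. Primary antibodies (1:500–1:1000) overnight at 4 °C against p-Aurora A Thr288, p-Aurora B Thr232, total Aurora A/B, cyclin B1 and cdc2. Secondary at 1:5000–1:10,000; β-actin loading control.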
# Aurora kinase B [6] = molecular target: T1, Aurora kinase B; test: Inhibition of Aurora kinase B in human HeLa cells assessed as reduction in phosphorylation at Thr232 residue incubated for 24 hrs by western blot analysis; format: cell-based; summary of the method: as §2
# HeLa [7] = test: Induction of cell cycle arrest in human HeLa cells assessed as accumulation in G2/M phase after 24 hrs by propidium iodide staining-based flow cytometric analysis; format: functional
# HeLa [8] = test: Induction of cell cycle arrest in human HeLa cells assessed as accumulation in G2/M phase at 1 uM after 24 hrs by propidium iodide staining-based flow cytometric analysis (reference value: 10.5%); format: functional
# [9] = molecular target: T3, Aurora kinase A (Homo sapiens) (UniProt O14965); test: Inhibition of Aurora kinase A in human HeLa cells assessed as reduction in phosphorylation at Thr288 residue incubated for 24 hrs by western blot analysis; format: cell-based; summary of the method: as §2
# T3 sequence (whole entry): T2 sequence (O14965 whole entry)
# HeLa [10] = test: Induction of cell cycle arrest in human HeLa cells assessed as accumulation in G2/M phase at 5 uM after 24 hrs by propidium iodide staining-based flow cytometric analysis (reference value: 10.5%); format: functional
# HeLa [11] = test: Induction of cell cycle arrest in human HeLa cells assessed as decrease in cdc2 expression level at 1 to 10 uM incubated for 24 hrs by Western blot analysis; format: functional, cell-based; summary of the method: as §2
# T1 sequence (Q96GD4 whole entry): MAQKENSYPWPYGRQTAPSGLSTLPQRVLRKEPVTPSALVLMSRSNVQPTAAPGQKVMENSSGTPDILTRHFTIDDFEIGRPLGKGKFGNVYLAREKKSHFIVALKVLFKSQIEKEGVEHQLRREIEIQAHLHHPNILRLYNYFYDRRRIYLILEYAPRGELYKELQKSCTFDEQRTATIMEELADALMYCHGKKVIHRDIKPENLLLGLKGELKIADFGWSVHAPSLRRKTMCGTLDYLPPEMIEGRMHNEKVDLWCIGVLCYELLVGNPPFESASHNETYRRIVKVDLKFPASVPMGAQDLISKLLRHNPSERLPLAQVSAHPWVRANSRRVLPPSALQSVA
SMILES,IC50 (Aurora kinase B [1]) [µM],IC50 (HeLa [2]) [µM],IC50 (LoVo) [µM],IC50 (HepG2) [µM],IC50 (U-87 MG) [µM],IC50 (Aurora kinase A) [µM],also measured
Cc1noc(C)c1-c1cnc(N)c(Oc2ccc(C(=O)N3CCN(C)CC3)cc2)n1,0.189,8.03,7.69,17.6,21.5,0.143,–
Cn1cc(-c2cnc(N)c(Oc3ccc(C(=O)Nc4ccc(Cl)cn4)cc3)n2)cn1,–,21.5,6.16,24.2,22.2,–,–
Cc1noc(C)c1-c1cnc(N)c(Oc2ccc(C(=O)NC3CCCC3)cc2)n1,–,9.97,25.2,12.8,57.6,–,–
Cc1noc(C)c1-c1cnc(N)c(Oc2ccc(C(=O)Nc3cc(Cl)ccn3)cc2)n1,–,37.9,> 100,> 100,70.8,–,–
Cc1noc(C)c1-c1cnc(N)c(Oc2ccc(C(=O)N3CCOCC3)cc2)n1,0.36,14.1,10.2,15.4,27.2,0.172,–
Cn1cc(-c2cnc(N)c(Oc3ccc(C(=O)Nc4ccccc4)cc3)n2)cn1,0.164,12.3,9.21,11.6,17.7,0.22,–
Cn1cc(-c2cnc(N)c(Sc3ccc(C(=O)Nc4ccc(Cl)cc4)cc3)n2)cn1,–,42.7,> 100,> 100,> 100,–,–
Cc1noc(C)c1-c1cnc(N)c(Oc2ccc(C(=O)Nc3ncccc3Cl)cc2)n1,–,31.9,14.8,27.2,45.6,–,–
Cc1noc(C)c1-c1cnc(N)c(Oc2ccc(C(=O)Nc3ccccc3Cl)cc2)n1,–,81.3,> 100,> 100,60.5,–,–
Cn1cc(-c2cnc(N)c(Oc3ccc(C(=O)Nc4cc(Cl)ccn4)cc3)n2)cn1,–,40.8,26.6,> 100,47.9,–,–
Cc1noc(C)c1-c1cnc(N)c(Oc2ccc(C(=O)Nc3ccccc3)cc2)n1,0.538,10.5,5.74,11.8,26.6,0.22,–
Cc1noc(C)c1-c1cnc(N)c(Oc2ccc(C(=O)Nc3cccc(Cl)n3)cc2)n1,–,25.5,39.3,35.7,64.1,–,–
Cc1noc(C)c1-c1cnc(N)c(Sc2ccc(C(=O)Nc3ccc(Cl)cc3)cc2)n1,–,38.4,49.2,45.2,> 100,–,–
Cn1cc(-c2cnc(N)c(Oc3ccc(C(=O)Nc4ncccc4Cl)cc3)n2)cn1,–,36.1,16.5,21.7,37.6,–,–
Cn1cc(-c2cnc(N)c(Oc3ccc(C(=O)Nc4cccc(Cl)c4)cc3)n2)cn1,0.272,4.46,24.5,21.2,21.7,0.658,–
Cc1noc(C)c1-c1cnc(N)c(NCc2ccc(C(=O)Nc3ccc(Cl)cc3)cc2)n1,–,> 100,> 100,> 100,> 100,–,–
Cn1cc(-c2cnc(N)c(Oc3ccc(C(=O)Nc4cccc(Cl)n4)cc3)n2)cn1,–,38.2,48.6,44.2,54.8,–,–
Cc1cc(Nc2cc(N3CCN(C)CC3)nc(Sc3ccc(NC(=O)C4CC4)cc3)n2)n[nH]1 [TOZASERTIB],–,9.5,13.6,12.8,14.5,–,Activity (HeLa [3]): 36%
Cc1noc(C)c1-c1cnc(N)c(Oc2ccc(C(=O)NC3CC3)cc2)n1,–,17.8,> 100,43.2,43.3,–,–
Cc1noc(C)c1-c1cnc(N)c(Oc2ccc(C(=O)Nc3ccc(Cl)cc3)cc2)n1,0.26,2.23,1.92,14.4,15.5,0.458,–
Cc1noc(C)c1-c1cnc(N)c(Oc2ccc(C(=O)Nc3ccc(Cl)cn3)cc2)n1,–,19.2,9.18,35.6,45.6,–,–
Cn1cc(-c2cnc(N)c(NCc3ccc(C(=O)Nc4ccc(Cl)cc4)cc3)n2)cn1,–,42.1,43.6,20.1,> 100,–,–
CCCNC(=O)c1ccc(Oc2nc(-c3c(C)noc3C)cnc2N)cc1,–,32.1,17.5,6.88,47.8,–,–
Cn1cc(-c2cnc(N)c(Oc3ccc(C(=O)Nc4ccccc4Cl)cc3)n2)cn1,–,73,41.4,66.9,44.8,–,–
O=C(Nc1c[nH]nc1-c1nc2ccc(CN3CCOCC3)cc2[nH]1)NC1CC1 [AT-9283],–,–,–,–,–,–,IC50 (Aurora kinase B [4]): 0.03 µM
Cc1noc(C)c1-c1cnc(N)c(Oc2ccc(C(=O)Nc3cccc(Cl)c3)cc2)n1,0.152,1.34,1.64,7.3,11.5,0.09,Activity (HeLa [3]): 34.9%; Activity (HeLa [5]): Active; inhibition (Aurora kinase B [6]): Dose-dependent effect; Activity (HeLa [7]): Dose-dependent effect; Activity (HeLa [8]): 21%; inhibition [9]: Dose-dependent effect; Activity (HeLa [10]): 30.1%; Activity (HeLa [11]): Active
Cc1noc(C)c1-c1cnc(N)c(Oc2ccc(C(=O)NC3CCCCC3)cc2)n1,0.32,26.1,21.6,5.42,40.4,0.23,–
Cn1cc(-c2cnc(N)c(Oc3ccc(C(=O)Nc4ccc(Cl)cc4)cc3)n2)cn1,0.175,3.44,3.08,11.9,35.8,0.19,–
